Assay results reported in publication PMC5732839 (Cancer research, 2017).
Entries after “also recorded” stand apart in the source; their conditions may differ.

Legend:
[1] = tested on: acid ceramidase; conditions: cited from earlier work
[2] = tested on: DU145 cells; test: Immunoblotting of cell cycle proteins; type: cell-based
Outline: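 DU145 cells were treated with or without different concentrations of test compound. Lysates were immunoblotted for CDK2, CDK6, cyclin D1, p27 and tubulin.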

[3] = tested on: LNCaP, 22Rv1, PC-3, and DU145 cells; test: Cell cycle analysis by flow cytometry; type: cell-based; conditions: tested prostate cancer cells, B13 for 3 d
Outline: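 Cells were grown in ATCC-recommended medium, and after attachment the medium with or without 15 or 30 µM test compound was renewed every 24 h for 3 days. 1 × 10^6 cells were PBS-washed and fixed in 70% ethanol for 1 h at 4 °C. They were stained with propidium iodide/RNase for 30 min in the dark at room temperature. Flow cytometry used 488 nm excitation and 585 nm emission, and G0/G1, S and G2/M percentages were compared with control.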

[4] = tested on: PC-3 cells; test: Wound-healing; type: cell-based; conditions: PC-3, 15 µM B13
Outline: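 PC-3 cells (8×10^5 per well) were grown 24 h to 95% confluence, then scratched with a 1 mL pipette tip. Wells were washed to remove floating cells and refed with fresh medium containing 15 µM test compound. The wound space was imaged daily.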

[5] = tested on: SYF1-Src(Y529F) cells; test: Soft agar colony formation assay; type: cell-based, mouse
[6] = tested on: DU145 cells; test: Cell proliferation; type: cell-based; conditions: DU145, B13 for 5 d
Outline: (§1)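 Cells seeded at 3000–5000/well, exposed to a range of test-compound concentrations for 5 d. Medium swapped for 100 µL phenol-red-free medium, 10 µL of 12 mM MTT stock added, 37 °C 4 h; stopped with 100 µL 10% SDS in 0.01 M HCl, further 4 h at 37 °C; absorbance at 570 nm. Mean ± SEM of n=6 wells, two-sided Student's t test.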

[7] = tested on: PC-3 cells; test: Cell proliferation; type: cell-based; conditions: PC-3, B13 for 5 d
Outline: as §1

[8] = tested on: pSrc(Y416), pFAK, pAkt; test: Immunoblotting of Src signaling in PC-3 total lysates; type: cell-based; conditions: PC-3 cells
[9] = tested on: PNT2 cells; test: Cell cycle analysis by flow cytometry; type: cell-based
[10] = Toxicity in host mice carrying PC-3 xenografts; type: in vivo, SCID mice
[11] = tested on: de novo synthesized Src kinase; test: 293T cells expressing doxycycline inducible Src; type: cell-based
Outline: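 293T-rtTA cells carrying lentiviral TRE/Src(Y529F) in DMEM with 10% FBS; Src induced with or without doxycycline 1 µg/mL plus 0 (DMSO), 15 or 30 µM test compound for 24 h. Lysed in TNE buffer (pH 7.4, protease/phosphatase inhibitors), needle-homogenised, spun 14,000 rpm 10 min (supernatant = cytosol); pellet extracted with 60 mM β-octylglucoside on ice 30 min, spun 14,000 rpm 20 min 4°C (total membrane). Immunoblot: […] antibody, caveolin-1/GAPDH markers.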

[12] = tested on: Src myristoylation; test: Src myristoylation by Click chemistry in SYF1+Src; type: cell-based, mouse; conditions: ectopically expressed Src kinase, SYF1+Src(WT) cells, myristic acid-azide 60 µM
Outline: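 Mouse SYF1 (Src−/−Yes−/−Fyn−/−) fibroblasts were lentivirally transduced with wild-type Src and grown in DMEM with 2% fatty-acid-free BSA. They were pretreated with test compound at 0, 1, 5, 15 or 30 µM for 2 h, then given 60 µM myristic acid-azide. M-PER lysates underwent Click labelling with 40 µM alkyne-biotin and CuSO4. Myristoyl-Src (60 kDa) was detected with streptavidin-HRP, and total Src and GAPDH by immunoblot.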

[13] = tested on: PNT2 normal cells; test: Cell proliferation; type: cell-based
[14] = tested on: Src myristoylation; test: Src myristoylation by Click chemistry in PC-3 cells; type: cell-based; conditions: endogenous Src kinase, myristic acid-azide 60 µM
[15] = molecular target: T1, NMT1 (Homo sapiens, UniProt P30419); test: Fluorescence-based NMT1 enzymatic activity assay; type: biochemical
T1 sequence (P30419 109-496): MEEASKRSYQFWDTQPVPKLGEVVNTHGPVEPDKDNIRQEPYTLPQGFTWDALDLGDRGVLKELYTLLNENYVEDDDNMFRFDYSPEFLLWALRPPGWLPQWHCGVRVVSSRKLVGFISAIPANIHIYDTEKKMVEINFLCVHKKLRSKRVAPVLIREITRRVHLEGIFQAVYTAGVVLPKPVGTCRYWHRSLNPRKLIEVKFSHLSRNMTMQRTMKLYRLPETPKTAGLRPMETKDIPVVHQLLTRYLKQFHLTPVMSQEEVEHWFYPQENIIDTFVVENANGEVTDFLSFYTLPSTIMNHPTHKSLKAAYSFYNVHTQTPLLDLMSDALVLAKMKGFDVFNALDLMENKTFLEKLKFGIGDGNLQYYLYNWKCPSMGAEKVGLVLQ

[16] = tested on: PC-3 xenograft tumors; test: PC-3 xenograft tumor growth; type: in vivo, SCID mice; conditions: 75 mg/kg i.v. twice a week for 6 weeks
[17] = tested on: 22Rv1 cells; test: Transwell invasion assay; type: cell-based; conditions: 22Rv1, 15 µM B13
Outline: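 22Rv1 cells at about 80% confluence were serum-starved for 24 h, then seeded in Transwell inserts. The top well held medium with 15 µM test compound or DMSO, and the receiver well held 10% FBS. After 48 h, cells were fixed with 3.7% formaldehyde (2 min) then methanol (20 min). Staining was 0.1% crystal violet for 15 min in the dark at room temperature. Non-migrated cells were swabbed off, and migrated cells were imaged and counted.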

[18] = tested on: 22Rv1 cells; test: Cell proliferation; type: cell-based; conditions: 22Rv1, B13 for 5 d
Outline: as §1

[19] = tested on: PC-3 cells; test: Immunoblotting of cell cycle proteins; type: cell-based
[20] = tested on: LNCaP cells; test: Cell proliferation; type: cell-based; conditions: B13 for 5 d
Outline: as §1

[21] = tested on: 293T cells; test: Cell proliferation; type: cell-based

Structure (SMILES): CCCCCCCCCCCCCCN[C@H](CO)[C@H](O)c1ccc([N+](=O)[O-])cc1 [LCL204]
- Inhibition of acid ceramidase relative to B13 [1]: higher inhibitory potential than B13

Structure (SMILES): CCCCCCCCCCCCCC(=O)N[C@H](CO)[C@H](O)c1ccc([N+](=O)[O-])cc1 [B13, N-[(1R,2R)-2-hydroxy-1-(hydroxymethyl)-2-(4-nitrophenyl)ethyl]-tetradecanamide]
- Expression of CDK2, cyclin D1 and p27 [2]: decreased expression of CDK2 and cyclin D1, increased expression of p27
- Expression of CDK6 [2]: decreased expression of CDK6
- Cell cycle progression [3]: significantly inhibited
- Migration [4]: suppressed
- Src(Y529F)-induced colony formation (transformation) [5]: the transformation was inhibited
- Proliferation [6]: significantly inhibited proliferation
- Proliferation [7]: significantly inhibited proliferation; also recorded: significant inhibition
- Src kinase tyrosine phosphorylation [pSrc(Y416)] [8]: inhibited Src kinase tyrosine phosphorylation
- pFAK and pAkt levels [8]: down-regulation of pFAK and pAkt
- Cell cycle [9]: did not affect the cell cycle
- Inhibition of acid ceramidase [1]: can inhibit acid ceramidase
- Body weight change ([10]; 75 mg/kg i.v. twice a week): no significant changes
- Organs' weight change ([10]; 75 mg/kg i.v. twice a week): no significant changes
- Pathological toxicity to major organs (liver, kidney, lung; H&E) ([10]; 75 mg/kg i.v. twice a week for 6 weeks): no observed pathological toxicity
- De novo synthesized Src-induced signaling ([11]; Dox 1 µg/ml, 15 and 30 µM B13, 24 h): suppression of de novo synthesized Src-induced signaling
- Non-phosphorylated Src kinase [non-pSrc(Y527)] at the cytoplasmic membrane ([11]; doxycycline induced, membrane fraction): reduced
- Src myristoylation (myristoyl-Src level) [12]: inhibited Src myristoylation
- Proliferation [13]: limited effect
- Src myristoylation (myristoyl-Src level) [14]: inhibited Src myristoylation
- IC50 [15]: 77.6 µM
- Size and weight of PC-3 xenograft tumors [16]: significantly inhibited the size and weight
- Invasion [17]: suppressed invasion
- Proliferation [18]: significantly inhibited proliferation; also recorded: significant inhibition
- Expression of CDK2, cyclin D1 and p27 [19]: decreased expression of CDK2 and cyclin D1, increased expression of p27
- Proliferation [20]: less sensitive
- Proliferation [21]: did not affect
